# Source: ChEMBL document CHEMBL4689842, “EUbOPEN Chemogenomics Library wave 1” (2021)
# System: Fibroblast
# Experiment: Multiplex assay against human fibroblast
# Format: toxicity, cell-based
# Procedure, shortened: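 Live cells carried four stains from seeding: Hoechst33342, BioTracker Green Microtubule Cytoskeleton Dye, MitoTracker Red and Annexin V Alexa Fluor 680. They were imaged on a CQ1 microscope at 37°C and 5% CO2 after compound addition. Using CellPathfinder machine-learning gating, cells were split into Hoechst high-intensity objects or normal cells, normal cells into healthy, pyknosed or fragmented nuclei, and pyknosed cells into mitotic or apoptotic; tubulin, mitochondrial-mass and membrane-permeability phenotypes are per cents of healthy-nucleus cells.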
# [1] = 12 h, 1 µM, compound concentration 1 uM, replicate 1
# [2] = 12 h, 1 µM, compound concentration 1 uM, replicate 2
# [3] = 12 h, 10 µM, compound concentration 10 uM, replicate 1
# [4] = 12 h, 10 µM, compound concentration 10 uM, replicate 2
# [5] = 24 h, 1 µM, compound concentration 1 uM, replicate 1
# [6] = 24 h, 1 µM, compound concentration 1 uM, replicate 2
# [7] = 24 h, 10 µM, compound concentration 10 uM, replicate 1
# [8] = 24 h, 10 µM, compound concentration 10 uM, replicate 2
# [9] = 48 h, 1 µM, compound concentration 1 uM, replicate 1
# [10] = 48 h, 1 µM, compound concentration 1 uM, replicate 2
# [11] = 48 h, 10 µM, compound concentration 10 uM, replicate 1
# [12] = 48 h, 10 µM, compound concentration 10 uM, replicate 2
structure (smiles),measurement,setting,value
O=C(Nc1ccc(Cl)cc1)Nc1cccc(-c2cccc(N3CCCC3)n2)c1,Population Apoptotic (%),[1],45%
same,Population Fragmented Nuclei (%),[1],32%
same,Population Healthy Nuclei (%),[1],41%
same,Population Hoechst High Intensity Objects (%),[1],18%
same,Population Membrane Permeable-Phenotype (%),[1],43%
same,Population Mitochondria Different-Phenotype (%),[1],5%
same,Population Mitotic Cells (%),[1],54%
same,Population Normal (%),[1],81%
same,Population Pyknosed Nuclei (%),[1],26%
same,Population Tubulin-Different-Phenotype (%),[1],35%
same,Total Cell Count,[1],110
same,Population Apoptotic (%),[2],25%
same,Population Fragmented Nuclei (%),[2],17%
same,Population Healthy Nuclei (%),[2],76%
same,Population Hoechst High Intensity Objects (%),[2],7%
same,Population Membrane Permeable-Phenotype (%),[2],10%
same,Population Mitochondria Different-Phenotype (%),[2],8%
same,Population Mitotic Cells (%),[2],75%
same,Population Normal (%),[2],92%
same,Population Pyknosed Nuclei (%),[2],6%
same,Population Tubulin-Different-Phenotype (%),[2],12%
same,Total Cell Count,[2],83
same,Population Apoptotic (%),[3],66%
same,Population Fragmented Nuclei (%),[3],21%
same,Population Healthy Nuclei (%),[3],23%
same,Population Hoechst High Intensity Objects (%),[3],35%
same,Population Membrane Permeable-Phenotype (%),[3],40%
same,Population Mitochondria Different-Phenotype (%),[3],0%
same,Population Mitotic Cells (%),[3],34%
same,Population Normal (%),[3],64%
same,Population Pyknosed Nuclei (%),[3],54%
same,Population Tubulin-Different-Phenotype (%),[3],54%
same,Total Cell Count,[3],142
same,Population Apoptotic (%),[4],72%
same,Population Fragmented Nuclei (%),[4],3%
same,Population Healthy Nuclei (%),[4],78%
same,Population Hoechst High Intensity Objects (%),[4],7%
same,Population Membrane Permeable-Phenotype (%),[4],69%
same,Population Mitochondria Different-Phenotype (%),[4],7%
same,Population Mitotic Cells (%),[4],27%
same,Population Normal (%),[4],92%
same,Population Pyknosed Nuclei (%),[4],17%
same,Population Tubulin-Different-Phenotype (%),[4],74%
same,Total Cell Count,[4],69
same,Population Apoptotic (%),[5],50%
same,Population Fragmented Nuclei (%),[5],31%
same,Population Healthy Nuclei (%),[5],52%
same,Population Hoechst High Intensity Objects (%),[5],13%
same,Population Membrane Permeable-Phenotype (%),[5],23%
same,Population Mitochondria Different-Phenotype (%),[5],0%
same,Population Mitotic Cells (%),[5],50%
same,Population Normal (%),[5],86%
same,Population Pyknosed Nuclei (%),[5],15%
same,Population Tubulin-Different-Phenotype (%),[5],42%
same,Total Cell Count,[5],103
same,Population Apoptotic (%),[6],20%
same,Population Fragmented Nuclei (%),[6],18%
same,Population Healthy Nuclei (%),[6],75%
same,Population Hoechst High Intensity Objects (%),[6],6%
same,Population Membrane Permeable-Phenotype (%),[6],7%
same,Population Mitochondria Different-Phenotype (%),[6],3%
same,Population Mitotic Cells (%),[6],80%
same,Population Normal (%),[6],93%
same,Population Pyknosed Nuclei (%),[6],6%
same,Population Tubulin-Different-Phenotype (%),[6],12%
same,Total Cell Count,[6],94
same,Population Apoptotic (%),[7],91%
same,Population Fragmented Nuclei (%),[7],17%
same,Population Healthy Nuclei (%),[7],24%
same,Population Hoechst High Intensity Objects (%),[7],31%
same,Population Membrane Permeable-Phenotype (%),[7],45%
same,Population Mitochondria Different-Phenotype (%),[7],33%
same,Population Mitotic Cells (%),[7],8%
same,Population Normal (%),[7],68%
same,Population Pyknosed Nuclei (%),[7],58%
same,Population Tubulin-Different-Phenotype (%),[7],50%
same,Total Cell Count,[7],145
same,Population Apoptotic (%),[8],72%
same,Population Fragmented Nuclei (%),[8],13%
same,Population Healthy Nuclei (%),[8],54%
same,Population Hoechst High Intensity Objects (%),[8],25%
same,Population Membrane Permeable-Phenotype (%),[8],46%
same,Population Mitochondria Different-Phenotype (%),[8],15%
same,Population Mitotic Cells (%),[8],27%
same,Population Normal (%),[8],74%
same,Population Pyknosed Nuclei (%),[8],31%
same,Population Tubulin-Different-Phenotype (%),[8],46%
same,Total Cell Count,[8],81
same,Population Apoptotic (%),[9],55%
same,Population Fragmented Nuclei (%),[9],40%
same,Population Healthy Nuclei (%),[9],51%
same,Population Hoechst High Intensity Objects (%),[9],14%
same,Population Membrane Permeable-Phenotype (%),[9],33%
same,Population Mitochondria Different-Phenotype (%),[9],1%
same,Population Mitotic Cells (%),[9],44%
same,Population Normal (%),[9],85%
same,Population Pyknosed Nuclei (%),[9],7%
same,Population Tubulin-Different-Phenotype (%),[9],28%
same,Total Cell Count,[9],135
same,Population Apoptotic (%),[10],0%
same,Population Fragmented Nuclei (%),[10],28%
same,Population Healthy Nuclei (%),[10],70%
same,Population Hoechst High Intensity Objects (%),[10],12%
same,Population Membrane Permeable-Phenotype (%),[10],22%
same,Population Mitotic Cells (%),[10],100%
same,Population Normal (%),[10],87%
same,Population Pyknosed Nuclei (%),[10],1%
same,Population Tubulin-Different-Phenotype (%),[10],34%
same,Total Cell Count,[10],107
same,Population Apoptotic (%),[11],94%
same,Population Fragmented Nuclei (%),[11],19%
same,Population Healthy Nuclei (%),[11],17%
same,Population Hoechst High Intensity Objects (%),[11],45%
same,Population Membrane Permeable-Phenotype (%),[11],35%
same,Population Mitochondria Different-Phenotype (%),[11],28%
same,Population Mitotic Cells (%),[11],5%
same,Population Normal (%),[11],54%
same,Population Pyknosed Nuclei (%),[11],63%
same,Population Tubulin-Different-Phenotype (%),[11],50%
same,Total Cell Count,[11],151
same,Population Apoptotic (%),[12],95%
same,Population Fragmented Nuclei (%),[12],16%
same,Population Healthy Nuclei (%),[12],9%
same,Population Hoechst High Intensity Objects (%),[12],63%
same,Population Membrane Permeable-Phenotype (%),[12],27%
same,Population Mitochondria Different-Phenotype (%),[12],18%
same,Population Mitotic Cells (%),[12],4%
same,Population Normal (%),[12],36%
same,Population Pyknosed Nuclei (%),[12],73%
same,Population Tubulin-Different-Phenotype (%),[12],36%
same,Total Cell Count,[12],325
